Test results from ChEMBL document CHEMBL4118159, “Discovery of tetrahydroindazoles as a novel class of potent and in vivo efficacious gamma secretase modulators” (Bioorg Med Chem, 2018).
pIC50: −log10 of the molar value.

Molecular target: Gamma-secretase
Assay: Modulation of gamma secretase in human H4 cells expressing human wild type APP assessed as inhibition of amyloid beta 42 production after 22 hrs by electrochemiluminescence assay
Assay type: cell-based
Method in brief: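 H4 cells overexpressing human APPwt, 10,000/well, were exposed to compound 22 h at 37°C, 5% CO2. Supernatant was diluted with medium on an MSD anti-Aβ42 plate and detected with S-tag 6E10 (1:50, 1 h). Read-out was electrochemiluminescence.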

SMILES	pIC50
CCc1nn(C)c2c1CCC(Nc1nc3c(-c4ccc(F)cc4C)cccn3n1)C2 (centres undefined)	5.50
Cc1cc(F)ccc1-c1cccn2nc(Nc3ccc4c(cnn4C)c3)nc12	5.92
CCn1nc(Cl)c2c1CCC(Nc1nc3c(-c4ccc(F)cc4C)cccn3n1)C2 (centres undefined)	6.12
CCn1ncc2c1CCC(Nc1nc3c(-c4cccnc4OC)cccn3n1)C2 (centres undefined)	6.30
Cc1cc(F)ccc1-c1cccn2nc(NC3CCc4cnn(C)c4C3)nc12 (centres undefined)	< 4.52
Cc1cc(F)ccc1-c1cccn2nc(NC3CCc4c(cnn4CC(C)C)C3)nc12 (centres undefined)	5.47
CCn1ncc2c1CCC(Nc1nc3c(-c4cnccc4C)cccn3n1)C2 (centres undefined)	6.14
Cc1cc(F)ccc1-c1cccn2nc(NC3CCc4c(cnn4C)C3)nc12 (centres undefined)	6.42
CCn1ncc2c1CC[C@H](Nc1nc3c(-c4ccc(F)c(Cl)c4)cccn3n1)C2	6.71
CCn1nnc2c1CCC(Nc1nc3c(-c4ccc(F)cc4C)cccn3n1)C2 (centres undefined)	5.66

These reach a higher pIC50. Values come first.

pIC50	SMILES
6.74	CCn1ncc2c1CCC(Nc1nc3c(-c4ccc(F)cc4)cccn3n1)C2 (centres undefined)
7.15	CCn1ncc2c1CCC(Nc1nc3c(-c4ccc(F)cc4C)cccn3n1)C2 (centres undefined)
7.22	CCn1ncc2c1CCC(Nc1nc3c(-c4ccc(Cl)cc4)cccn3n1)C2 (centres undefined)
7.22	CCCn1ncc2c1CCC(Nc1nc3c(-c4ccc(F)cc4C)cccn3n1)C2 (centres undefined)
7.30	CCn1ncc2c1CCC(Nc1nc3c(-c4ccc(N(C)C)nc4)cccn3n1)C2 (centres undefined)
7.40	CCn1ncc2c1CCC(Nc1nc3c(-c4cncc(Cl)c4)cccn3n1)C2 (centres undefined)
7.40	CCn1ncc2c1CCC(Nc1nc3c(-c4cccc(Cl)c4)cccn3n1)C2 (centres undefined)
7.52	CCn1ncc2c1CCC(Nc1nc3c(-c4cc(F)c(F)c(F)c4)cccn3n1)C2 (centres undefined)
7.70	CCn1ncc2c1CCC(Nc1nc3c(-c4ccc(F)c(Cl)c4)cccn3n1)C2 (centres undefined)
